Reference: ChEMBL document CHEMBL1143164, “Synthesis and structure-activity relationships of ring-opened 17-hydroxywortmannins: potent phosphoinositide 3-kinase inhibitors with improved properties and anticancer efficacy” (J Med Chem, 2008)
pIC50: −log10 of the molar value.

Experiments:
LNCaP = test: Growth inhibition of human LNCap cells; format: functional, cell-based
[1] = molecular target: Serine/threonine-protein kinase mTOR (Homo sapiens, UniProt P42345); test: Inhibition of mTOR
[2] = molecular target: Phosphatidylinositol 4,5-bisphosphate 3-kinase catalytic subunit alpha isoform (Homo sapiens, UniProt P42336); test: Inhibition of PI3K expressed in Escherichia coli by microtiter plate-based fluorescence polarization assay
Chain of Phosphatidylinositol 4,5-bisphosphate 3-kinase catalytic subunit alpha isoform (P42336 whole entry, canonical isoform): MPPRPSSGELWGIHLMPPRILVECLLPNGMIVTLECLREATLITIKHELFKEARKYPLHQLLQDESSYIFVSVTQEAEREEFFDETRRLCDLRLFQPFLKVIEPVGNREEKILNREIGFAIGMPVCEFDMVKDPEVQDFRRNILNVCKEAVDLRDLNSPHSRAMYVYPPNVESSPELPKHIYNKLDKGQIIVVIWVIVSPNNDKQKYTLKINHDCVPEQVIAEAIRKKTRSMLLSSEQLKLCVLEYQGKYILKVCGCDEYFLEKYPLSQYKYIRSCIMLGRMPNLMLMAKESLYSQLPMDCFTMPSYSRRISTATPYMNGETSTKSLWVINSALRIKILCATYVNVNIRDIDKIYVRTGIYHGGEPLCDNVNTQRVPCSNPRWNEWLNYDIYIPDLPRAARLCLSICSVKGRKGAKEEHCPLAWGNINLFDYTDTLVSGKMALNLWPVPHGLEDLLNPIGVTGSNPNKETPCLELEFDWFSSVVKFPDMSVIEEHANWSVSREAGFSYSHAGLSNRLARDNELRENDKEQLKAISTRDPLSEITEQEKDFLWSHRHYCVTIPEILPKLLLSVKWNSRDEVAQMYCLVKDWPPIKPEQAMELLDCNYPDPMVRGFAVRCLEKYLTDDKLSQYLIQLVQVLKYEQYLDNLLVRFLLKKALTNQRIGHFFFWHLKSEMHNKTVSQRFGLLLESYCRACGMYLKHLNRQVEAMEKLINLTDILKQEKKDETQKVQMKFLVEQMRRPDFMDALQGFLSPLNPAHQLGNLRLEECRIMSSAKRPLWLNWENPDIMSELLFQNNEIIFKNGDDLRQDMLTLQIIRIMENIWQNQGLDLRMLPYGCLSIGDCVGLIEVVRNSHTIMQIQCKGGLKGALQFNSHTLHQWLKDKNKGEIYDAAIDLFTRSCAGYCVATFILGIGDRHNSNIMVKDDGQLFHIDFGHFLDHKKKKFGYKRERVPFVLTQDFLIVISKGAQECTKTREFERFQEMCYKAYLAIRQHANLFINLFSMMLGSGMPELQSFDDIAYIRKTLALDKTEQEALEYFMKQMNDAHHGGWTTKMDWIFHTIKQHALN
Procedure, shortened: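 Fluorescence polarization assay of PI3K activity with PIP2 substrate. Reactions contained 20 mM Hepes pH 7.5, 2 mM MgCl2, 0.05% CHAPS, 0.01% βME, 20 µM PIP2 and 25 µM ATP, and ran 15–30 min at room temperature. They were stopped with buffer holding 10 nM TAMRA-labeled probe and 40 nM GST-GRP1 (E. coli-expressed detector), then incubated 1–2 h before FP readout.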

SMILES	pIC50 (LNCaP)	pIC50 [1]	pIC50 [2]
COC[C@H]1OC(=O)/C(=C/N(C)CCCC(=O)O)C2=C(O)C(=O)C3=C([C@H](OC(C)=O)C[C@]4(C)[C@@H](O)CC[C@@H]34)[C@]21C	6.44	4.90	6.71
COC[C@H]1OC(=O)/C(=C/N(C)CCCN2CCOCC2)C2=C(O)C(=O)C3=C([C@H](OC(C)=O)C[C@]4(C)[C@@H](O)CC[C@@H]34)[C@]21C	6.23	5.64	7.62
COC[C@H]1OC(=O)/C(=C/N2CCN(c3ccccc3)CC2)C2=C(O)C(=O)C3=C([C@H](OC(C)=O)C[C@]4(C)[C@@H](O)CC[C@@H]34)[C@]21C	6.02	6.16	7.25
COC[C@H]1OC(=O)/C(=C/N2CCCC2)C2=C(O)C(=O)C3=C([C@H](OC(C)=O)C[C@]4(C)[C@@H](O)CC[C@@H]34)[C@]21C	6.59	< 4.70	6.30
COC[C@H]1OC(=O)/C(=C/N2CCN(Cc3ccccc3)CC2)C2=C(O)C(=O)C3=C([C@H](OC(C)=O)C[C@]4(C)[C@@H](O)CC[C@@H]34)[C@]21C	5.78	6.05	7.06
COC[C@H]1OC(=O)/C(=C/N(C)CC(O)CO)C2=C(O)C(=O)C3=C([C@H](OC(C)=O)C[C@]4(C)[C@@H](O)CC[C@@H]34)[C@]21C (stereo partly drawn)	6.77	5.73	6.70
COC[C@H]1OC(=O)/C(=C/N2CCC(c3ccccc3)CC2)C2=C(O)C(=O)C3=C([C@H](OC(C)=O)C[C@]4(C)[C@@H](O)CC[C@@H]34)[C@]21C	5.82	5.61	6.76
COC[C@H]1OC(=O)/C(=C/N2CCN(C3CCCCC3)CC2)C2=C(O)C(=O)C3=C([C@H](OC(C)=O)C[C@]4(C)[C@@H](O)CC[C@@H]34)[C@]21C	5.83	6.09	7.37
COC[C@H]1OC(=O)/C(=C/N(C)C(C)(C)C)C2=C(O)C(=O)C3=C([C@H](OC(C)=O)C[C@]4(C)[C@@H](O)CC[C@@H]34)[C@]21C	6.72	5.19	6.36
COC[C@H]1OC(=O)/C(=C/N(CCCN(C)C)C(C)(C)C)C2=C(O)C(=O)C3=C([C@H](OC(C)=O)C[C@]4(C)[C@@H](O)CC[C@@H]34)[C@]21C	6.04	6.09	8.02
COC[C@H]1OC(=O)/C(=C/N2CCOCC2)C2=C(O)C(=O)C3=C([C@H](OC(C)=O)C[C@]4(C)[C@@H](O)CC[C@@H]34)[C@]21C	6.02	6.08	7.43
COC[C@H]1OC(=O)/C(=C/N2CCC(C(=O)O)CC2)C2=C(O)C(=O)C3=C([C@H](OC(C)=O)C[C@]4(C)[C@@H](O)CC[C@@H]34)[C@]21C	6.30	6.09	7.48
COC[C@H]1OC(=O)/C(=C/N(CCC#N)Cc2ccccc2)C2=C(O)C(=O)C3=C([C@H](OC(C)=O)C[C@]4(C)[C@@H](O)CC[C@@H]34)[C@]21C	6.84	< 5.77	6.35
COC[C@H]1OC(=O)/C(=C/N2CCN(CCCN3CCOCC3)CC2)C2=C(O)C(=O)C3=C([C@H](OC(C)=O)C[C@]4(C)[C@@H](O)CC[C@@H]34)[C@]21C	6.20	5.92	7.35
COC[C@H]1OC(=O)/C(=C/N2CCC(=O)CC2)C2=C(O)C(=O)C3=C([C@H](OC(C)=O)C[C@]4(C)[C@@H](O)CC[C@@H]34)[C@]21C	6.16	6.02	7.22
CCN(/C=C1/C(=O)O[C@H](COC)[C@@]2(C)C1=C(O)C(=O)C1=C2[C@H](OC(C)=O)C[C@]2(C)[C@@H](O)CC[C@@H]12)CCCN(C)C	6.27	5.45	7.92
COC[C@H]1OC(=O)/C(=C/N(C)CCCN(C)C)C2=C(O)C(=O)C3=C([C@H](O)C[C@]4(C)[C@@H](O)CC[C@@H]34)[C@]21C	5.63	< 4.70	6.20
COC[C@H]1OC(=O)/C(=C/N(C)CCCN2CCN(C)CC2)C2=C(O)C(=O)C3=C([C@H](OC(C)=O)C[C@]4(C)[C@@H](O)CC[C@@H]34)[C@]21C	6.33	5.63	8.00
COC[C@H]1OC(=O)/C(=C/N2CCC(N3CCCCC3)CC2)C2=C(O)C(=O)C3=C([C@H](OC(C)=O)C[C@]4(C)[C@@H](O)CC[C@@H]34)[C@]21C	5.82	6.25	7.20
COC[C@H]1OC(=O)/C(=C/N2CCN(CCCN(C)C)CC2)C2=C(O)C(=O)C3=C([C@H](OC(C)=O)C[C@]4(C)[C@@H](O)CC[C@@H]34)[C@]21C	6.08	6.60	7.42
COC[C@H]1OC(=O)/C(=C/NC(C)(C)C)C2=C(O)C(=O)C3=C([C@H](OC(C)=O)C[C@]4(C)[C@@H](O)CC[C@@H]34)[C@]21C	4.39	< 4.70	< 5.00

SMILES	pIC50 (LNCaP)	pIC50 [1]	pIC50 [2]
COC[C@H]1OC(=O)/C(=C/NCCCN(C)C)C2=C(O)C(=O)C3=C([C@H](OC(C)=O)C[C@]4(C)[C@@H](O)CC[C@@H]34)[C@]21C	5.69	< 4.70	< 5.00
COC[C@H]1OC(=O)/C(=C/N2CCCCC2)C2=C(O)C(=O)C3=C([C@H](OC(C)=O)C[C@]4(C)[C@@H](O)CC[C@@H]34)[C@]21C	5.81	5.74	6.98
COC[C@H]1OC(=O)/C(=C/N2CCN(CCN3CCOCC3)CC2)C2=C(O)C(=O)C3=C([C@H](OC(C)=O)C[C@]4(C)[C@@H](O)CC[C@@H]34)[C@]21C	6.10	6.21	7.11
C=CCN(/C=C1/C(=O)O[C@H](COC)[C@@]2(C)C1=C(O)C(=O)C1=C2[C@H](OC(C)=O)C[C@]2(C)C(=O)CC[C@@H]12)CC=C [SONOLISIB]	6.24	5.51	7.06
CCN(/C=C1/C(=O)O[C@H](COC)[C@@]2(C)C1=C(O)C(=O)C1=C2[C@H](O)C[C@]2(C)[C@@H](O)CC[C@@H]12)CC	6.15	< 4.70	5.11
COC[C@H]1OC(=O)/C(=C/N(CCCN(C)C)CCCN(C)C)C2=C(O)C(=O)C3=C([C@H](OC(C)=O)C[C@]4(C)[C@@H](O)CC[C@@H]34)[C@]21C	6.59	5.45	7.66
COC[C@H]1OC(=O)/C(=C/N(C)CCCN2CCN(c3ccc(OC)cc3)CC2)C2=C(O)C(=O)C3=C([C@H](OC(C)=O)C[C@]4(C)[C@@H](O)CC[C@@H]34)[C@]21C	6.21	5.87	7.82
CCN(/C=C1/C(=O)O[C@H](COC)[C@@]2(C)C1=C(O)C(=O)C1=C2[C@H](OC(C)=O)C[C@]2(C)[C@@H](O)CC[C@@H]12)CCN(CC)CC	5.88	5.83	7.62
CCN(CC)CCN(C)/C=C1/C(=O)O[C@H](COC)[C@@]2(C)C1=C(O)C(=O)C1=C2[C@H](OC(C)=O)C[C@]2(C)[C@@H](O)CC[C@@H]12	5.59	6.12	7.30
COC[C@H]1OC(=O)/C(=C/N(CCN(C)C)Cc2ccccc2)C2=C(O)C(=O)C3=C([C@H](OC(C)=O)C[C@]4(C)[C@@H](O)CC[C@@H]34)[C@]21C	5.84	5.25	7.18
CCN(/C=C1/C(=O)O[C@H](COC)[C@@]2(C)C1=C(O)C(=O)C1=C2[C@H](OC(C)=O)C[C@]2(C)[C@@H](O)CC[C@@H]12)CCN(C)C	5.99	6.06	8.30
COC[C@H]1OC(=O)/C(=C/N2CCN(C3CCN(C)CC3)CC2)C2=C(O)C(=O)C3=C([C@H](OC(C)=O)C[C@]4(C)[C@@H](O)CC[C@@H]34)[C@]21C	6.11	6.02	7.04
COC[C@H]1OC(=O)/C(=C/N(CCO)CCO)C2=C(O)C(=O)C3=C([C@H](OC(C)=O)C[C@]4(C)[C@@H](O)CC[C@@H]34)[C@]21C	6.88	< 4.73	6.04
COC[C@H]1OC(=O)/C(=C/N(C)C2CCN(C)C2)C2=C(O)C(=O)C3=C([C@H](OC(C)=O)C[C@]4(C)[C@@H](O)CC[C@@H]34)[C@]21C (stereo partly drawn)	6.00	5.92	6.90
CCN/C=C1/C(=O)O[C@H](COC)[C@@]2(C)C1=C(O)C(=O)C1=C2[C@H](OC(C)=O)C[C@]2(C)[C@@H](O)CC[C@@H]12	5.15	< 4.70	< 5.00
COC[C@H]1OC(=O)/C(=C/N(C)CC(=O)OC(C)(C)C)C2=C(O)C(=O)C3=C([C@H](OC(C)=O)C[C@]4(C)[C@@H](O)CC[C@@H]34)[C@]21C	6.76	4.86	5.80
COC[C@H]1OC(=O)/C(=C/N2CCC(C(=O)OC)CC2)C2=C(O)C(=O)C3=C([C@H](OC(C)=O)C[C@]4(C)[C@@H](O)CC[C@@H]34)[C@]21C	6.30	5.77	7.51
CCCCN(C)/C=C1/C(=O)O[C@H](COC)[C@@]2(C)C1=C(O)C(=O)C1=C2[C@H](OC(C)=O)C[C@]2(C)[C@@H](O)CC[C@@H]12	6.69	5.06	6.20
COC[C@H]1OC(=O)/C(=C/N(C)CCN(C)C)C2=C(O)C(=O)C3=C([C@H](OC(C)=O)C[C@]4(C)[C@@H](O)CC[C@@H]34)[C@]21C	6.12	5.83	8.08
COC[C@H]1OC(=O)/C(=C/N2CCN(C)CC2)C2=C(O)C(=O)C3=C([C@H](OC(C)=O)C[C@]4(C)[C@@H](O)CC[C@@H]34)[C@]21C	5.96	6.08	7.05
